Experimental data reported in PMC4128789 (Drug Design, Development and Therapy, 2014).
Read-outs that look alike come from different tables or passages of the source.

Columns and labels:
Type in all cases: cell-based
[1] = system: MCF-7 (human breast adenocarcinoma) cells; assay: MTT in vitro cytotoxicity assay, MCF-7; settings: read-out: IC50 (μM) MCF-7
Method in brief: (§1)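 Cells grown in DMEM with 10% FBS, penicillin/streptomycin, 37°C, 5% CO2. Seeded at 10,000 (MCF-7), 5,000 (SW-1990) or 6,000 (SMMC-7721) per well for 24 h. Test compound in DMSO, diluted in medium (0.1% DMSO), given at 1.95–250 μM final for 48 h. MTT (5 mg/mL, 10% v/v) added for 4 h; formazan dissolved in DMSO; A570 read, 630 nm background. % inhibition calculated versus 0.1% DMSO control; IC50 from viability–dose plot; at least triplicate, mean ± SD.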

[2] = system: SW-1990 (human pancreatic carcinoma) cells; assay: MTT in vitro cytotoxicity assay, SW-1990; settings: for IC50: read-out: IC50 (μM) SW-1990
Method in brief: as §1

[3] = system: SMMC-7721 (human liver carcinoma) cells; assay: MTT in vitro cytotoxicity assay, SMMC-7721; settings: read-out: IC50 (μM) SMMC-7721
Method in brief: as §1

[4] = system: Human umbilical vein endothelial cell (HUVEC); assay: MTT in vitro cytotoxicity assay, HUVEC; settings: for selectivity toward the normal cell line HUVEC compared with berberine: cancer cell lines versus HUVEC
Method in brief: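 HUVEC used at passages 1–7, grown in endothelial basal medium with 3% FBS growth supplement. Seeded at 5,000 cells/well and held 24 h at 37°C, 5% CO2. Test compound in DMSO, diluted in medium (0.1% DMSO final), given at 1.95–250 μM for 48 h. MTT added for 4 h, formazan dissolved in DMSO, absorbance read at 570 nm less 630 nm. IC50 from viability versus dose; at least triplicate, mean ± SD.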

[5] = MTT assay after 48 hours of drug exposure, mean ± SD

Compound | IC50 [1, 5] [µM] | IC50 [2, 5] [µM] | IC50 [3, 5] [µM] | other results
9-O-[1-(2-fluorobenzyl)-4-ethyl-1H-1, 2, 3-triazole] berberine chloride [Compound 5] | 75 ± 9.35 | 64 ± 8.46 | 44.5 ± 4.88 | –
9-O-[1-(2-methylbenzyl)-4-ethyl-1H-1, 2, 3-triazole] berberine chloride [Compound 14] | 40.8 ± 5.92 | 23.7 ± 3.47 | 19.9 ± 2.33 | selectivity toward the normal cell line HUVEC compared with berberine [4]: much better selectivity than berberine
9-O-[1-(3-fluorobenzyl)-4-ethyl-1H-1, 2, 3-triazole] berberine chloride [Compound 6] | 69.9 ± 8.73 | 62.6 ± 7.85 | 51.5 ± 6.03 | –
9-O-[1-(4-fluorobenzyl)-4-ethyl-1H-1, 2, 3-triazole] berberine chloride [Compound 7] | 73.5 ± 10.2 | 53.6 ± 6.33 | 54.6 ± 5.98 | –
COc1ccc2cc3[n+](cc2c1OC)CCc1cc2c(cc1-3)OCO2 [BBR, berberine, reference compound] | – | – | – | IC50 ([1]; Homo sapiens, MCF7, 48 h): 122 ± 11.3 µM; IC50 ([2]; Homo sapiens, SW1990, 48 h): 27.6 ± 3.04 µM; inhibition at 62.5 µM ([2]; Homo sapiens, SW1990, read-out: inhibition against SW-1990 cell growth): > 50%; IC50 ([3]; Homo sapiens, SMMC-7721, 48 h): 68.1 ± 7.76 µM; IC50 ([4]; Homo sapiens, HUVEC, 48 h, read-out: IC50 (μM) HUVEC): 18.3 ± 2.31 µM
COc1ccc2cc3[n+](cc2c1OCCc1cn(Cc2ccc(Br)cc2)nn1)CCc1cc2c(cc1-3)OCO2 [Compound 13, 9-O-[1-(4-bromobenzyl)-4-ethyl-1H-1,2,3-triazole] berberine chloride] | 47.1 ± 6.93 | 30.4 ± 4.89 | 20 ± 2.37 | –
COc1ccc2cc3[n+](cc2c1OCCc1cn(Cc2ccc(C)cc2)nn1)CCc1cc2c(cc1-3)OCO2.[Cl-] [Compound 15, 9-O-[1-(4-methylbenzyl)-4-ethyl-1H-1,2,3-triazole] berberine chloride] | 37.8 ± 4.66 | 32 ± 4.23 | 39.4 ± 4.98 | selectivity toward the normal cell line HUVEC compared with berberine [4]: much better selectivity than berberine
COc1ccc2cc3[n+](cc2c1OCCc1cn(Cc2cccc(C(F)(F)F)c2)nn1)CCc1cc2c(cc1-3)OCO2 [Compound 20, 9-O-[1-(3-(trifluoromethyl)benzyl-4-ethyl-1H-1,2,3-triazole]berberine chloride] | 86.2 ± 10.5 | 39.3 ± 3.76 | 32.2 ± 5.2 | –
COc1ccc2cc3[n+](cc2c1OCCc1cn(Cc2ccc(C(F)(F)F)cc2)nn1)CCc1cc2c(cc1-3)OCO2 [Compound 21, 9-O-[1-(4-(trifluoromethyl)benzyl-4-ethyl-1H-1,2,3-triazole]berberine chloride] | 68.1 ± 7.56 | 36.8 ± 3.45 | 23.3 ± 2.63 | –
COC(=O)c1ccc(Cn2cc(CCOc3c(OC)ccc4cc5[n+](cc34)CCc3cc4c(cc3-5)OCO4)nn2)cc1 [Compound 25, 9-O-[1-(4-methyl formatebenzyl)-4-ethyl-1H-1,2,3-triazole] berberine chloride] | 249 ± 20.1 | 165 ± 18.9 | 53.5 ± 5.84 | –
COc1ccc2cc3[n+](cc2c1OCCc1cn(Cc2ccc(F)cc2F)nn1)CCc1cc2c(cc1-3)OCO2 [Compound 27, 9-O-[1-(2,4-difluorobenzyl)-4-ethyl-1H-1,2,3-triazole] berberine chloride] | 70.7 ± 6.45 | 69 ± 9.33 | 35.9 ± 4.76 | –
COc1ccc2cc3[n+](cc2c1OCCc1cn(Cc2ccc(F)c(F)c2)nn1)CCc1cc2c(cc1-3)OCO2 [Compound 29, 9-O-[1-(3,4-difluorobenzyl)-4-ethyl-1H-1,2,3-triazole] berberine chloride] | 81.2 ± 10.4 | 38.5 ± 4.65 | 43.8 ± 5.32 | –
COc1ccc2cc3[n+](cc2c1OCCc1cn(Cc2cc(Cl)ccc2Cl)nn1)CCc1cc2c(cc1-3)OCO2 [Compound 33, 9-O-[1-(2,5-dichlorobenzyl)-4-ethyl-1H-1,2,3-triazole] berberine chloride] | 65.5 ± 7.22 | 38.6 ± 4.57 | 24.2 ± 3.48 | –
COc1ccc2cc3[n+](cc2c1OCCc1cn(Cc2ccc(Cl)c(Cl)c2)nn1)CCc1cc2c(cc1-3)OCO2.[Cl-] [Compound 35, 9-O-[1-(3,4-dichlorobenzyl)-4-ethyl-1H-1,2,3-triazole] berberine chloride] | 30.8 ± 4.32 | 20.4 ± 2.35 | 16.1 ± 2.92 | IC50 against HUVECs relative to compound 32 ([4]; ratio to compound 32 IC50): four times lower than that of 32
